The values that follow come from ChEMBL document CHEMBL4184298, “Development of Potent Inhibitors of Receptor Tyrosine Kinases by Ligand-Based Drug Design and Target-Biased Phenotypic Screening” (J Med Chem, 2018).

Calls of active or inactive are those of the source. The calls are words filed in the database; no cut-off is given here.

The target in assay [1] is Platelet-derived growth factor receptor alpha (Homo sapiens, UniProt P16234). Nature of the assay: Inhibition of wild-type human partial length PDGFRA (V575 to D1002 residues) expressed in mammalian expression system using poly [Glu, Try] 4:1 as substrate in presence of [gamma-33P]ATP. The essentials:
(§1)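 Radiometric assay on recombinant kinase: ³³P incorporation into the kinase substrate was measured and activity was expressed relative to a DMSO control.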

A further assay addresses Aurora kinase B (Homo sapiens, UniProt Q96GD4). Nature of the assay: Inhibition of wild-type human partial length AURKB (D25 to A303 residues) expressed in mammalian expression system using poly [Glu, Try] 4:1 as substrate in presence of [gamma-33P]ATP. The essentials: as §1
The next assay concerns MV4-11. Description: Antiproliferative activity against human MV4-11 cells after 5 days by PrestoBlue assay. Format: functional, cell-based.
Assay [2] has as its target Epithelial discoidin domain-containing receptor 1 (Homo sapiens, UniProt Q08345). Nature of the assay: Inhibition of wild-type human partial length DDR1 (R565 to V876 residues) expressed in bacterial expression system using poly [Glu, Try] 4:1 as substrate in presence of [gamma-33P]ATP. The essentials: as §1
The next assay deals with MOLM-13. Nature of the assay: Antiproliferative activity against human MOLM13 cells after 5 days by PrestoBlue assay. Format: functional, cell-based.
In assay [3] the target is Receptor-type tyrosine-protein kinase FLT3 (Homo sapiens, UniProt P36888, D835Y). Description: Inhibition of human partial length FLT3 D835Y mutant (Q580 to Y969 residues) expressed in bacterial expression system using poly [Glu, Try] 4:1 as substrate in presence of [gamma-33P]ATP. The essentials:
(§2)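 Recombinant kinase assays were run radiometrically by an outside contract service. Activity was read as 33P incorporation into each kinase's substrate and expressed relative to a DMSO control.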

For assay [4], the target named is Receptor-type tyrosine-protein kinase FLT3 (Homo sapiens, UniProt P36888, ITD). Nature of the assay: Inhibition of human partial length FLT3 ITD mutant expressed in bacterial expression system using poly [Glu, Try] 4:1 as substrate in presence of [gamma-33P]ATP. The essentials:
as §2

In assay [5] the target is Epidermal growth factor receptor (Homo sapiens, UniProt P00533). Nature of the assay: Inhibition of wild-type human partial length EGFR (R669 to V1011 residues) expressed in bacterial expression system using poly [Glu, Try] 4:1 as substrate in presence of [gamma-33P]ATP. The gist of the method: as §1
A short description of assay [6]: Selectivity ratio of EC50 for human AXL-negative BT474 cells to EC50 for mouse AXL-positive breast cancer cells. Format: functional. The gist of the method: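 AXL− BT474 and AXL+ cells were each dosed with 8-point half-log series (0.03–100 μM) and read by PrestoBlue at day 5 (n = 2). EC50s were fitted for each line, and the ratio is EC50(AXL−)/EC50(AXL+).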

The next assay relates to BT-474. Description: Antiproliferative activity against human AXL-negative BT474 cells after 5 days by PrestoBlue assay. Format: functional, cell-based. Particulars: BT-474, 120 h. The essentials:
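8-point half-log dose–response, 0.03–100 μM. Cell viability read with PrestoBlue reagent at day 5. EC50 calculated from the curves. SD from n = 2. Screened alongside an AXL+ line, with foretinib as the positive control.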

Chain of Aurora kinase B (Q96GD4 whole entry, the tested form may be a part): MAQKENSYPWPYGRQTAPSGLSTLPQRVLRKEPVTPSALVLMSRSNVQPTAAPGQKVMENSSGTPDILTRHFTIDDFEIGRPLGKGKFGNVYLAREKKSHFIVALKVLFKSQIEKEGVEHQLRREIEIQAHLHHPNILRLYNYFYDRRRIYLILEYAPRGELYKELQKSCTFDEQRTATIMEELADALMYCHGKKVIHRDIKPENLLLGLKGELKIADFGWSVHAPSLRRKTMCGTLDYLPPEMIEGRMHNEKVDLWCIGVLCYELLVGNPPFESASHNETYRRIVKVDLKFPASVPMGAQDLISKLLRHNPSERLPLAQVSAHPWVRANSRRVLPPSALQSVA
Chain of Epidermal growth factor receptor (P00533 whole entry, the tested form may be a part): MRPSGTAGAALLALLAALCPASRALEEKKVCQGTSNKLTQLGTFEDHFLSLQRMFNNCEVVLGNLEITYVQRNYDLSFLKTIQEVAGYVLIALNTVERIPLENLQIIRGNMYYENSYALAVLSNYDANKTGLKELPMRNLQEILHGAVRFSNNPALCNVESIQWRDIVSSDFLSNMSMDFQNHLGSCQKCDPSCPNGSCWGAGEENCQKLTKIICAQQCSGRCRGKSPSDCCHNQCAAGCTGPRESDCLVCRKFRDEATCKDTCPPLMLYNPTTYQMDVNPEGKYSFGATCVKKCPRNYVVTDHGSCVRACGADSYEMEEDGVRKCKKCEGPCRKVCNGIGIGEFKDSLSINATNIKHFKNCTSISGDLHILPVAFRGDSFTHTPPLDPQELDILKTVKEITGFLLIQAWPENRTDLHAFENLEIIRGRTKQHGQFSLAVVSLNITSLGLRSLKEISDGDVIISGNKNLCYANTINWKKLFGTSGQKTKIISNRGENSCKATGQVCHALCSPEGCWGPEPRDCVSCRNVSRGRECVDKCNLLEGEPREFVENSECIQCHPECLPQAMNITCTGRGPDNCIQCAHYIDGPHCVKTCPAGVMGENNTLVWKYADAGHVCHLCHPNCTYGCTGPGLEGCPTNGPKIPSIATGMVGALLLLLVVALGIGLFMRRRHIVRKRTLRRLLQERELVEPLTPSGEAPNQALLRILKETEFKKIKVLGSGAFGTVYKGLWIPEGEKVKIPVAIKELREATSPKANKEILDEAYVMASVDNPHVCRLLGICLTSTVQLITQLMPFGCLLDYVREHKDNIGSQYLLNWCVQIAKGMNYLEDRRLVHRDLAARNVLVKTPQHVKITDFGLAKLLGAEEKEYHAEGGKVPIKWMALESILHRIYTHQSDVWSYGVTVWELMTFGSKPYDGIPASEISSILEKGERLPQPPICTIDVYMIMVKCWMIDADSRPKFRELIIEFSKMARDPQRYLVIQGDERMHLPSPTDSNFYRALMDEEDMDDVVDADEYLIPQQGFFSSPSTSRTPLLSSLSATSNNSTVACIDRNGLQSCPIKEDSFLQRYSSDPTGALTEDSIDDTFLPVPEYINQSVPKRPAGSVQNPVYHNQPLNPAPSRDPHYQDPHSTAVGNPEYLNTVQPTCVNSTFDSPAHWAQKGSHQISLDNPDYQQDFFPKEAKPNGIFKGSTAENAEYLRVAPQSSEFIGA
Chain of Epithelial discoidin domain-containing receptor 1 (Q08345 whole entry, the tested form may be a part): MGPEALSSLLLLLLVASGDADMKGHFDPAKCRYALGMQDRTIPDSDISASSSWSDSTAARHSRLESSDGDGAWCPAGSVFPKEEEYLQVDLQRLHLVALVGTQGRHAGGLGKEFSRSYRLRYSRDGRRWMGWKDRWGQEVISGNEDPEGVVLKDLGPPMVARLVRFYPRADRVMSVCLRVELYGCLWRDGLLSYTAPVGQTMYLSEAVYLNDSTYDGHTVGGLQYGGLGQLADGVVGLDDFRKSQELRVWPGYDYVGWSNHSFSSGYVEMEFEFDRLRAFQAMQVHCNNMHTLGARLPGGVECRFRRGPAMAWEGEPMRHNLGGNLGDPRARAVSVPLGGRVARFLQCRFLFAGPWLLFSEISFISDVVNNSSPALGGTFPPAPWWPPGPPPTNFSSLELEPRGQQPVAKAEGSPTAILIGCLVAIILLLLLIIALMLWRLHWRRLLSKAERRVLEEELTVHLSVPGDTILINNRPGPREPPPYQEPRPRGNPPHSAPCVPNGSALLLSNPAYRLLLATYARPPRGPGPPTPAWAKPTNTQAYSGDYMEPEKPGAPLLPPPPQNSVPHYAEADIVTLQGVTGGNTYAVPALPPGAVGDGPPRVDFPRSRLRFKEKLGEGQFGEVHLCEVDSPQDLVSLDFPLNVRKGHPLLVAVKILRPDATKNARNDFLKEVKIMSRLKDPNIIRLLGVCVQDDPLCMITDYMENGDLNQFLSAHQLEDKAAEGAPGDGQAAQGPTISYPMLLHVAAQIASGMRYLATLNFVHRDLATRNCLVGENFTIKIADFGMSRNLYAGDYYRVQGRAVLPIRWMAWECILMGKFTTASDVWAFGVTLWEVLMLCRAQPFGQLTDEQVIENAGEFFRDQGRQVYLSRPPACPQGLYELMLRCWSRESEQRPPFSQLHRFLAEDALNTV
Chain of Platelet-derived growth factor receptor alpha (P16234 whole entry, the tested form may be a part): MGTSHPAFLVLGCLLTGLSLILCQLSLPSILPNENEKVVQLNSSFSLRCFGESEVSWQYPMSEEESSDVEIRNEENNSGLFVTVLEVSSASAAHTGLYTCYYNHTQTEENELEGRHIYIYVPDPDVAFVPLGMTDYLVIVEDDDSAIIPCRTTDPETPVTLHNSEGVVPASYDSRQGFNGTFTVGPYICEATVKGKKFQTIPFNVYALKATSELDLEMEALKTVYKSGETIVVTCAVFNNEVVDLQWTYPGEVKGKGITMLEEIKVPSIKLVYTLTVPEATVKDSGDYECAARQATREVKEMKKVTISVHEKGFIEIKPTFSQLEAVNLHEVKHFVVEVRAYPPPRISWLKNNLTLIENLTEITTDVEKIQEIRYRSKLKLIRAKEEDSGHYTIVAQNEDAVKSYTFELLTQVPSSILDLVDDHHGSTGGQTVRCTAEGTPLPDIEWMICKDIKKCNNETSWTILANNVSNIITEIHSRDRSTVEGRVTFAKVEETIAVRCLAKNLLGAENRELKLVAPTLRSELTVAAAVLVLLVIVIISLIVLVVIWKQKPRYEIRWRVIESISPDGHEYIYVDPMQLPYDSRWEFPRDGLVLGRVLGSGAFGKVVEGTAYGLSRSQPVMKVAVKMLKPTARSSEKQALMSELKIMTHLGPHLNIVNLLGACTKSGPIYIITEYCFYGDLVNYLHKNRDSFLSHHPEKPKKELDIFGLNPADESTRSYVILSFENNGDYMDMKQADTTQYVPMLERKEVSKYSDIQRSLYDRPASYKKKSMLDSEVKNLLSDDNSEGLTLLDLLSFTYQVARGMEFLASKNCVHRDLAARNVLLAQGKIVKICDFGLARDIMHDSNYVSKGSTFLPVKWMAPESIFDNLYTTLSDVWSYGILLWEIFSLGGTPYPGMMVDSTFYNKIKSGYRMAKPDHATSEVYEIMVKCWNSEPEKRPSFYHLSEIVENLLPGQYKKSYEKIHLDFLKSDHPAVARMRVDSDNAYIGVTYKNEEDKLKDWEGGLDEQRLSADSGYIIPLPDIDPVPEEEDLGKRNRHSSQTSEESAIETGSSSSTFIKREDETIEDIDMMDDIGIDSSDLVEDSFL

What is called IC50 is the concentration at which inhibition is half-maximal. Regarding `CNc1ncc2c(-c3ccc(N4CCN(C)CC4)nc3)nn(CC3CCCC3)c2n1`, the IC50 in assay [1] was 990 nM; on Aurora kinase B, 170 nM; in assay [2], 100 nM; in [3] it was 12 nM; in assay [4] it was 30 nM; in assay [5], more than 10000 nM. For the same molecule, the outcome with MV4-11 and with MOLM-13 was Active.
For `CNc1ncc2c(-c3ccc(N4CCNCC4)cc3)nn(Cc3cn(Cc4ccccc4)nn3)c2n1`, in [6], the “Ratio EC50” value is listed as less than 1.
As usually defined, the EC50 is the concentration at which the effect is half-maximal. Read a high EC50 as a less potent agent. For `CNc1ncc2c(-c3ccc(N4CCNCC4)nc3)nn(CC3CCCC3)c2n1`, the “Ratio EC50” value in [6] came out at 2. This molecule also came in with an EC50 with BT-474 of 1640 nM.
Regarding `Nc1nc(Nc2ccc3c(c2)CC[C@@H](N2CCCC2)CC3)nn1-c1cc2c(nn1)-c1ccccc1CCC2` [BEMCENTINIB], the half-maximal inhibitory concentration (IC50) in assay [1] was found to be 20 nM; at Aurora kinase B, 100 nM; in [2] it was 20 nM; in assay [3], 2 nM; in [4], 6 nM; in [5], 3900 nM. Also, the outcome in the assay on MV4-11 and in the assay on MOLM-13 was Active.
